Assay results gathered from unrelated publications.
Each line is one published result; the experiments were not run side by side.
Target: Tyrosine-protein kinase receptor UFO (AXL, Homo sapiens, UniProt P30530)
One construct used (P30530 1-894): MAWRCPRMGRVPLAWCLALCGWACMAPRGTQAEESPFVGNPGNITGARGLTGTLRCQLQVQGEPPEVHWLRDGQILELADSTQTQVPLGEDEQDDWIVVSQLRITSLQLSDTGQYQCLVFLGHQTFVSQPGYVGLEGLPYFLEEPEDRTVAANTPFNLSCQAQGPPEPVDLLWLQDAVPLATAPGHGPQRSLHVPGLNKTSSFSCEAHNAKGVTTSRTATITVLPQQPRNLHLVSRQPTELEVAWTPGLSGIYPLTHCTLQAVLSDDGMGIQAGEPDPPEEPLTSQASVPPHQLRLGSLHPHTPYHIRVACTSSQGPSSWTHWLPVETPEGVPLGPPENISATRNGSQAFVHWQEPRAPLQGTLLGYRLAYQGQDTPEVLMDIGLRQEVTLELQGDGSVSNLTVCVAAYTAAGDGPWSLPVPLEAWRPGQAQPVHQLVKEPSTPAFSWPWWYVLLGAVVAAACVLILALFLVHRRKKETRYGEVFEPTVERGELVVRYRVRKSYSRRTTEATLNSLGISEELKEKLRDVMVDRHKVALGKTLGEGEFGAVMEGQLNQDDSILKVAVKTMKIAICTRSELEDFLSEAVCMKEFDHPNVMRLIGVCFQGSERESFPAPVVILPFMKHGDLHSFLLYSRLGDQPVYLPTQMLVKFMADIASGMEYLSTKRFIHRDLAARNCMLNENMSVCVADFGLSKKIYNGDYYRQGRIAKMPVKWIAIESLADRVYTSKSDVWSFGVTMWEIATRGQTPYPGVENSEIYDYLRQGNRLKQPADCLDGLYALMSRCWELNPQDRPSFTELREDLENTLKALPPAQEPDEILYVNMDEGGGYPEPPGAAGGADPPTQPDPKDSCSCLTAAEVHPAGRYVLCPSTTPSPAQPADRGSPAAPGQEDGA

Compound	assay	conditions	quantity	value
CCN(CC)CCNC(=O)c1c(C)[nH]c(/C=C2\C(=O)Nc3ccc(F)cc32)c1C	enzyme activity, inhibitor	10 µM	inhibition	94%
Cc1cc(NC(=O)c2cccc(S(F)(F)(F)(F)F)c2)cc(-n2ccn3nc(-c4cccnc4)cc23)c1	cell-free assay, competition with immobilised ligand	1 µM	remaining binding	100%
CCN(CC)CCNC(=O)c1c(C)[nH]c(/C=C2\C(=O)Nc3ccc(F)cc32)c1C	enzyme activity, inhibitor	1 µM	remaining activity	7%
Cc1cc(C)c(-n2ccn3nc(-c4cccnc4)cc23)cc1NC(=O)c1cc(C#N)cc(S(F)(F)(F)(F)F)c1	cell-free assay, competition with immobilised ligand	0.1 µM	remaining binding	80.5%
O=C(Nc1cnn(-c2csc(C(=O)NC3COC3)c2)c1)Nc1ccccc1Cl	enzyme activity, inhibitor	5 µM	remaining activity	96.7%
COc1cc2ncnc(Nc3ccc(Oc4ccccc4)cc3C)c2cc1OC	enzyme activity, inhibitor	1 µM	inhibition	8%
CN([C@@H]1CCc2c(CC(=O)O)c3ccccc3n2C1)S(=O)(=O)c1ccc(F)cc1	cell-free assay, competition with immobilised ligand	1 µM	remaining binding	100%
O=C1NC(=O)c2cc(Nc3ccc(F)cc3)c(Nc3ccc(F)cc3)cc21	cell-free assay	0.5 µM	remaining signal	104%
Cc1cc(NC(=O)c2cccc3cc(-c4cccc5[nH]nc(N)c45)ccc23)ccc1F	enzyme activity, inhibitor	0.1 µM	activity vs control	113%
O=C1Nc2ccc(Cl)cc2C1=Cc1cc(Cl)c(O)c(Cl)c1	cell-free assay	0.5 µM	remaining signal	106%
CC(C)(C)c1nc(-c2cccc(NS(=O)(=O)c3c(F)cccc3F)c2F)c(-c2ccnc(N)n2)s1	enzyme activity, inhibitor, radiometric	1 µM	remaining activity	75%
Cc1[nH]c(/C=C2\C(=O)Nc3ccc(F)cc32)c(C)c1C(=O)N[C@H]1CCN(C(=O)N(C)C)C1	enzyme activity, inhibitor	1 µM	remaining activity	43%
COc1cc2nccc(Oc3ccc(NC(=O)c4c5n(n(-c6ccc(F)cc6)c4=O)CCCC5)cc3)c2cc1OC	enzyme activity, inhibitor	0.1 µM	inhibition	93%
O=C(Nc1ccc(Oc2ccc(F)cc2)cc1)N1CCc2ncccc2[C@H]1c1ccc(F)cc1	cell-free assay, competition with immobilised ligand	1 µM	remaining binding	77%
Cc1cnc(NC2CCOCC2)nc1-n1cnc(C(=O)NC(CN)c2cc(F)cc(Cl)c2)c1 (centres unmarked)	enzyme activity, inhibitor, radiometric	1 µM	remaining activity	103%
CNC(=O)c1cc(Oc2ccc(NC(=O)Nc3ccc(Cl)c(C(F)(F)F)c3)cc2)ccn1	enzyme activity, inhibitor	0.3 µM	inhibition	3%

Compound	assay	conditions	quantity	value
CNCc1ccc(-c2cc(-c3nc(-c4ccc(S(=O)(=O)C(C)C)cc4)cnc3N)on2)cc1	enzyme activity, inhibitor	0.4 µM	inhibition	27%
CNC(=O)c1cc2c(Oc3ccc(NC(=O)C4(C(=O)Nc5ccc(F)cc5)CC4)cc3)ccnc2cc1OC	enzyme activity, inhibitor, radiometric	1 µM	inhibition	87%
COc1cc2nccc(Oc3ccc(NC(=S)NC(=O)c4ccccc4C)cc3)c2cc1OC	enzyme activity, inhibitor	0.5 µM	remaining activity	80.4%
Nc1ncnc2occ(-c3ccc(NC(=O)Nc4cc(C(F)(F)F)ccc4F)cc3)c12	cell-free assay	20 µM	remaining signal	21%
CCCOc1ccc([C@H]2[C@H](C(=O)O)[C@@H](c3ccc4c(c3)OCO4)CN2CC(=O)Nc2c(CC)cccc2CC)cc1	cell-free assay, competition with immobilised ligand	1 µM	remaining binding	83%
CCN(CC)c1ccc(C2=NNC(=O)CC2C)cc1[N+](=O)[O-] (centres unmarked)	enzyme activity, inhibitor	10 µM	remaining activity	94%
CC(=O)N1CCC(c2ccc(C(=O)NC(=N)N)cc2C(F)(F)F)CC1	cell-free assay, competition with immobilised ligand	1 µM	remaining binding	100%
CC(C)(O)[C@H]1CC[C@H](Nc2ccc3ncc(-c4cccc(C(F)(F)F)c4)n3n2)CC1	enzyme activity, inhibitor	1 µM	remaining activity	78%
Clc1ccc(Nc2nnc(Cc3ccncc3)c3ccccc23)cc1	cell-free assay	0.5 µM	remaining signal	98.3%
CC/C(=N\NC(=O)NCc1cccc(O)c1)c1ccc(O)c(C)c1O	enzyme activity, inhibitor	0.1 µM	inhibition	1.3%
O=c1c2ccccc2[nH]c(=S)n1CCN1CCC(=C(c2ccc(F)cc2)c2ccc(F)cc2)CC1	enzyme activity, inhibitor	0.5 µM	remaining activity	91.7%
Cc1c(C(=O)O)cc(-c2ccc(C3CCNCC3)cc2)c2ccc(-c3ccc(C(F)(F)F)cc3)cc12	binding, competition with immobilised ligand	1 µM	remaining binding	100%
O=C(O)c1ccc2c3c1cccc3c(=O)n1c3ccccc3nc21	enzyme activity, inhibitor	0.5 µM	remaining activity	94.3%
O=C(Nc1cnn(-c2csc(C(=O)NC3COC3)c2)c1)Nc1c(F)cccc1Cl	enzyme activity, inhibitor	5 µM	remaining activity	73%
Cc1ccc(Nc2nccc(N(C)c3ccc4c(C)n(C)nc4c3)n2)cc1S(N)(=O)=O	cell-free assay	0.5 µM	remaining signal	78.1%
Cc1nc(Cc2cccc(C(F)(F)F)c2)sc1-c1ccc(C(N)=O)nc1	binding, competition with immobilised ligand	1 µM	remaining binding	100%
